Converted amounts (≈) assume the structure as drawn. The source made the active and inactive calls. No cut-off for these calls is given here.
Experiments:
[1] = system: Aspergillus fumigatus; test: Antimicrobial activity against Aspergillus fumigatus NCIM 902 after 72 hrs by serial dilution method; assay type: functional; details: NCIM 902, 72 h
Summary of the method: (§1)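 MIC by broth dilution in Sabouraud's dextrose broth, only for fungi sensitive in disc diffusion. Two-fold serial dilutions of compounds are made in 1 ml broth per tube, range 3.9 to 1000. Inoculated tubes are incubated at 27 °C for 72 h.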

[2] = system: Bacillus subtilis; test: Antimicrobial activity against Bacillus subtilis NCIM 2063 after 24 hrs by serial dilution method; assay type: functional; details: NCIM 2063, 24 h
Summary of the method: (§2)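 Broth dilution MIC in nutrient broth, run only for organisms found sensitive in disc diffusion. Compounds are two-fold serially diluted in 1 ml sterile broth per tube, spanning 3.9 to 1000. Inoculated tubes are incubated at 37 °C for 24 h.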

[3] = system: Aspergillus fumigatus; test: Antimicrobial activity against Aspergillus fumigatus NCIM 902 at 1000 ug/disk after 72 hrs by disk diffusion method; assay type: functional; details: for zone of inhibition at 1000 µg/disc: NCIM 902, 72 h, read-out: DIZ
Summary of the method: (§3)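 Disc diffusion on Sabouraud's dextrose agar. 100 µl of fungal suspension at 10⁶ CFU/ml is spread on the plate. Discs carry test compounds at two loadings in DMSO; DMSO alone is the negative control. Clotrimazole disc is the positive reference. Plates are incubated at 27 °C for 72 h, and the zone of inhibition diameter is measured.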

[4] = system: Rhodotorula mucilaginosa; test: Antimicrobial activity against Rhodotorula rubra NCIM 3174 after 72 hrs by serial dilution method; assay type: functional; details: NCIM 3174, 72 h
Summary of the method: (§4)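 MIC by broth dilution in Sabouraud's dextrose broth, run only on fungi found sensitive in the disc assay. Twofold serial dilutions were made in 1 ml broth per tube, covering 3.9 to 1000. Inoculated tubes were incubated at 27 °C for 72 h.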

[5] = system: Klebsiella aerogenes; test: Antimicrobial activity against Klebsiella aerogenes NCIM 2239 after 24 hrs by serial dilution method; assay type: functional; details: NCIM 2239, 24 h; summary of the method: as §2
[6] = system: Bacillus cereus; test: Antimicrobial activity against Bacillus cereus NCIM 2155 after 24 hrs by serial dilution method; assay type: functional; details: NCIM 2155, 24 h; summary of the method: as §2
[7] = system: Klebsiella aerogenes; test: Antimicrobial activity against Klebsiella aerogenes NCIM 2239 at 1000 ug/disk after 24 hrs by disk diffusion method; assay type: functional; details: for zone of inhibition at 1000 µg/disc: NCIM 2239, 24 h, read-out: DIZ
Summary of the method: (§5)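 Disc diffusion on Mueller–Hinton agar. 100 µl of bacterial suspension at 10⁸ CFU/ml is spread on the plate. Discs carry test compounds at two loadings, dissolved in DMSO; DMSO alone serves as negative control. Ofloxacin disc is the positive reference. Plates are incubated at 37 °C for 24 h, and the inhibition zone diameter is measured.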

[8] = system: Aspergillus niger; test: Antimicrobial activity against Aspergillus niger NCIM 902 after 72 hrs by serial dilution method; assay type: functional; details: NCIM 1196, 72 h, in the assay text read “NCIM 1196” for “NCIM 902”; summary of the method: as §1
[9] = system: Aspergillus niger; test: Antimicrobial activity against Aspergillus niger NCIM 902 at 1000 ug/disk after 72 hrs by disk diffusion method; assay type: functional; details: NCIM 1196, 72 h, in the assay text read “NCIM 1196” for “NCIM 902”, read-out: DIZ; summary of the method: as §3
[10] = system: Lipomyces lipofer; test: Antimicrobial activity against Lipomyces lipofer NCIM 3252 after 72 hrs by serial dilution method; assay type: functional; details: NCIM 3252, 72 h; summary of the method: as §1
[11] = system: Aspergillus niger; test: Antimicrobial activity against Aspergillus niger NCIM 902 at 500 ug/disk after 72 hrs by disk diffusion method; assay type: functional; details: NCIM 1196, 72 h, in the assay text read “NCIM 1196” for “NCIM 902”, read-out: DIZ; summary of the method: as §3
[12] = system: Proteus vulgaris; test: Antimicrobial activity against Proteus vulgaris NCIM 2027 after 24 hrs by serial dilution method; assay type: functional; details: NCIM 2027, 24 h; summary of the method: as §2
[13] = system: Bacillus cereus; test: Antimicrobial activity against Bacillus cereus NCIM 2155 at 500 ug/disk after 24 hrs by disk diffusion method; assay type: functional; details: for zone of inhibition at 500 µg/disc: NCIM 2155, 24 h, read-out: DIZ; summary of the method: as §5
[14] = system: Salmonella typhimurium; test: Antimicrobial activity against Salmonella Typhimurium NCIM 2501 after 24 hrs by serial dilution method; assay type: functional, Salmonella enterica subsp. enterica serovar Typhimurium; details: Salmonella enterica, NCIM 2501, 24 h
[15] = system: Bacillus subtilis; test: Antimicrobial activity against Bacillus subtilis NCIM 2063 at 1000 ug/disk after 24 hrs by disk diffusion method; assay type: functional; details: NCIM 2063, 24 h, read-out: DIZ; summary of the method: as §5
[16] = system: Staphylococcus; test: Antimicrobial activity against Staphylococcus albus NCIM 2178 after 24 hrs by serial dilution method; assay type: functional; details: NCIM 2178, 24 h
[17] = system: Trichoderma viride; test: Antimicrobial activity against Trichoderma viride NCIM 1195 after 72 hrs by serial dilution method; assay type: functional; details: NCIM 1195, 72 h; summary of the method: as §4
[18] = system: Rhodococcus corynebacterioides; test: Antimicrobial activity against Corynebacterium rubrum NCIM 2252 after 24 hrs by serial dilution method; assay type: functional; details: Rhodococcoides corynebacterioides, NCIM 2252, 24 h; summary of the method: as §2
[19] = system: Aspergillus parasiticus; test: Antimicrobial activity against Aspergillus parasiticus NCIM 904 at 1000 ug/disk after 72 hrs by disk diffusion method; assay type: functional; details: NCIM 904, 72 h, read-out: DIZ; summary of the method: as §3
[20] = system: Aspergillus niger; test: Antimicrobial activity against Aspergillus niger NCIM 1196 at 1000 ug/disk after 72 hrs by disk diffusion method
[21] = system: Aspergillus niger; test: Antimicrobial activity against Aspergillus niger NCIM 1196 at 500 ug/disk after 72 hrs by disk diffusion method
[22] = system: Penicillium chrysogenum; test: Antimicrobial activity against Penicillium chrysogenum NCIM 707 after 72 hrs by serial dilution method; assay type: functional; details: NCIM 707, 72 h; summary of the method: as §1
[23] = system: Pseudomonas aeruginosa; test: Antimicrobial activity against Pseudomonas aeruginosa NCIM 2200 after 24 hrs by serial dilution method; assay type: functional; details: NCIM 2200, 24 h; summary of the method: as §2

| SMILES | MIC [1] | MIC [2] | MIC [4] | MIC [5] | MIC [6] | MIC [10] | MIC [12] | MIC [14] | MIC [16] | MIC [17] | MIC [18] | MIC [22] | zone of inhibition at 1000 µg/disc [3] | zone of inhibition at 1000 µg/disc [7] | zone of inhibition at 500 µg/disc [13] | zone of inhibition at 1000 µg/disc [15] | zone of inhibition at 1000 µg/disc [19] | diameter of the inhibition zone (DIZ) [20] | diameter of the inhibition zone (DIZ) [21] | diameter of the inhibition zone (DIZ) [13] | other results |
| --- | --- | --- | --- | --- | --- | --- | --- | --- | --- | --- | --- | --- | --- | --- | --- | --- | --- | --- | --- | --- | --- |
| O=C1CCCC2=C1C(c1ccc(O)cc1)c1ccc3ccccc3c1N2 (stereo not given) |  | 31.2 µg/mL (≈ 91.4 µM) | 7.8 µg/mL (≈ 22.8 µM) | 62.5 µg/mL (≈ 183 µM) |  | 62.5 µg/mL (≈ 183 µM) | 125 µg/mL (≈ 366 µM) | 125 µg/mL (≈ 366 µM) | 62.5 µg/mL (≈ 183 µM) | 31.2 µg/mL (≈ 91.4 µM) | 125 µg/mL (≈ 366 µM) | 125 µg/mL (≈ 366 µM) |  | 10 mm |  | 11 mm | 13 mm |  |  | inactive | diameter of the inhibition zone (DIZ) [3]: inactive; MIC [23]: 125 µg/mL (≈ 366 µM); MIC [8]: 62.5 µg/mL (≈ 183 µM); zone of inhibition at 1000 µg/disc [9]: 9 mm; zone of inhibition at 500 µg/disc [11]: 9 mm |
| O=C1CCCC2=C1C(c1ccccc1Cl)c1ccc3ccccc3c1N2 (stereo not given) | 62.5 µg/mL (≈ 174 µM) | 62.5 µg/mL (≈ 174 µM) | 3.9 µg/mL (≈ 10.8 µM) |  |  |  |  |  |  | 62.5 µg/mL (≈ 174 µM) | 125 µg/mL (≈ 347 µM) |  | 9 mm |  |  | 10 mm | 10 mm | inactive | inactive | inactive | diameter of the inhibition zone (DIZ) [7]: inactive |
| CC1(C)CC(=O)C2=C(C1)Nc1c(ccc3ccccc13)C2c1cccc([N+](=O)[O-])c1 (stereo not given) | 62.5 µg/mL (≈ 157 µM) | 31.2 µg/mL (≈ 78.3 µM) | 7.8 µg/mL (≈ 19.6 µM) | 31.2 µg/mL (≈ 78.3 µM) | 15.6 µg/mL (≈ 39.2 µM) | 62.5 µg/mL (≈ 157 µM) | 125 µg/mL (≈ 314 µM) | 15.6 µg/mL (≈ 39.2 µM) | 125 µg/mL (≈ 314 µM) | 31.2 µg/mL (≈ 78.3 µM) | 125 µg/mL (≈ 314 µM) | 62.5 µg/mL (≈ 157 µM) | 10 mm | 11 mm | 10 mm | 11 mm | 16 mm | inactive | inactive |  | MIC [23]: 125 µg/mL (≈ 314 µM) |

The remaining molecules from weak to strong by MIC [2], led by results:

| MIC [1] | MIC [2] | MIC [4] | MIC [5] | MIC [6] | MIC [10] | MIC [12] | MIC [14] | MIC [16] | MIC [17] | MIC [18] | MIC [22] | SMILES | zone of inhibition at 1000 µg/disc [3] | zone of inhibition at 1000 µg/disc [7] | zone of inhibition at 500 µg/disc [13] | zone of inhibition at 1000 µg/disc [15] | zone of inhibition at 1000 µg/disc [19] | diameter of the inhibition zone (DIZ) [20] | diameter of the inhibition zone (DIZ) [21] | diameter of the inhibition zone (DIZ) [13] | other results |
| --- | --- | --- | --- | --- | --- | --- | --- | --- | --- | --- | --- | --- | --- | --- | --- | --- | --- | --- | --- | --- | --- |
| 62.5 µg/mL (≈ 161 µM) | 62.5 µg/mL (≈ 161 µM) | 62.5 µg/mL (≈ 161 µM) | 125 µg/mL (≈ 322 µM) | 62.5 µg/mL (≈ 161 µM) | 125 µg/mL (≈ 322 µM) |  | 62.5 µg/mL (≈ 161 µM) |  | 15.6 µg/mL (≈ 40.2 µM) | 125 µg/mL (≈ 322 µM) | 62.5 µg/mL (≈ 161 µM) | CC1(C)CC(=O)C2=C(C1)Nc1c(ccc3ccccc13)C2c1cccc(Cl)c1 (stereo not given) | 9 mm | 9 mm | 9 mm | 9 mm | 12 mm | inactive | inactive |  |  |
| 125 µg/mL (≈ 337 µM) | 31.2 µg/mL (≈ 84.2 µM) | 3.9 µg/mL (≈ 10.5 µM) | 125 µg/mL (≈ 337 µM) | 62.5 µg/mL (≈ 169 µM) | 62.5 µg/mL (≈ 169 µM) | 125 µg/mL (≈ 337 µM) | 62.5 µg/mL (≈ 169 µM) | 62.5 µg/mL (≈ 169 µM) | 62.5 µg/mL (≈ 169 µM) | 125 µg/mL (≈ 337 µM) |  | O=C1CCCC2=C1C(c1cccc([N+](=O)[O-])c1)c1ccc3ccccc3c1N2 (stereo not given) | 9 mm | 9 mm | 7 mm | 12 mm | 13 mm |  |  |  | MIC [8]: 125 µg/mL (≈ 337 µM); zone of inhibition at 1000 µg/disc [9]: 7 mm; zone of inhibition at 500 µg/disc [11]: 7 mm |
| 31.2 µg/mL (≈ 86.7 µM) | 31.2 µg/mL (≈ 86.7 µM) | 62.5 µg/mL (≈ 174 µM) | 125 µg/mL (≈ 347 µM) |  |  |  |  |  | 125 µg/mL (≈ 347 µM) | 125 µg/mL (≈ 347 µM) |  | O=C1CCCC2=C1C(c1cccc(Cl)c1)c1ccc3ccccc3c1N2 (stereo not given) | 12 mm | 9 mm |  | 11 mm | 13 mm | inactive | inactive | inactive |  |

— ChEMBL document CHEMBL1138564, “Microwave-induced synthesis and anti-microbial activities of 7,10,11,12-tetrahydrobenzo[c]acridin-8(9H)-one derivatives” (2009)
